Measurements as given in the EternaBench riboswitch data.

System: MS2 coat protein
Assay: apparent Kd, MS2 coat protein; higher = weaker binding; RNA-MaP array; FMN 200 µM where present
In short: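 Two titrations, one without ligand and one with constant ligand, were run with SNAP-549-labelled MS2 coat protein from 0.7 or 1.5 nM, doubling to 3 µM. The targets were designs transcribed by stalled E. coli RNA polymerase on Illumina sequencing-chip clusters, in 100 mM Tris-HCl pH 7.5, 80 mM KCl, 4 mM MgCl2, BSA, DTT, yeast tRNA and Tween-20. The apparent Kd is the median of filtered per-cluster binding-curve fits, with green signal normalised to red-channel RNA signal and control-cluster median Fmax.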

[1] = designed as: OFF switch for flavin mononucleotide, no ligand
[2] = ligand present: flavin mononucleotide, designed as: OFF switch for flavin mononucleotide
[3] = designed as: ON switch for flavin mononucleotide, no ligand
[4] = ligand present: flavin mononucleotide, designed as: ON switch for flavin mononucleotide

Sequence	apparent Kd [1] [nM]	apparent Kd [2] [nM]	apparent Kd [3] [nM]	apparent Kd [4] [nM]
GGUACUCAAAGAGUACCAAUACGAACAUGAGGAUCACCCAUGUAGGAUAUGUUUUCGCCGGAGUAUCAGAAGGACAUGUGCCUA	10.9	9.15	–	–
GUGUACGGAGGAUAUAUGUGGGCAGGCUGACCUGCAGCUUCACAUGAGGAUCACCCAUGUAGAAGGCUGUGCAC	22.2	92.9	–	–
GAGGAGCAAGGAUAUACGAGGAUAUGGUAGUUUGUAGAGUGACAUGAGGAUCACCCAUGUAGAAGGUGCGAGGG	64.2	52.9	–	–
GCCAUCGCAUGAGGAUAUAAUCGGGUUUCCCGUUUAGAAGGCAUGUCAUAAGACAUGAGGAUCACCCAUGUAGUUAAGAUGGCA	–	–	471	27
GUGGUUGUCGUAGGAUAUGUAGGAUAUUCCUACAUGAGGAUCACCCAUGUUCGCAUGGAAGAAGGACAGAAGGACGAUGACCAA	–	–	1160	9.11
UGUAUUAAUGGAGGAUAUCGAUAUCAAACAUGAGGAUCACCCAUGUUGAGGAUCACCCAUGUCCAUGAGAAGGCCGGCGUACUU	–	–	34.4	32.8
GCCAUCGCGUGAGGAUAUGCUCCGGUUUCCGGAGCAGAAGGCAUGUCAUAAGACAUGAGGAUCACCCAUGUAGUUAAGAUGGCA	–	–	238	9.79
CCUCUGUUAGGAUAUCUUUUGUUCGCCGUAGGUCGGAUCAUGGAGAAGGGACAUGAGGAUCACCCAUGUUUACC	29.7	56.2	–	–
UUAAAUCAUGUAGGAUAUGCAUGGCGAAGCUACGCAGAAGGACAUGAGGAUCACCCAUGUUAUAGCUACCGAGUUCGGUGGCAA	109	224	–	–
CCAGAGAUAUGAGGAUAUCGAGUGGAAUACACUCGAGAAGGCAUGUGAAAACAUGAGGAUCACCCAUGUGAUCAAUACUCUGGA	–	–	176	27.7
GGGCGUAAUACAUGAGGAUCACCCAUGUCAGAAAGGGUAAUCAGAAGGUACUAUUAGAGAAAGAGUAAGGAUAUGAAUACGCCC	–	–	876	169
UUAACAUGAGGAUCACCCAUGUAUAGAUCGGUUAAUAGAAGUGAGGAUAUGCUUAAAAUAAGGUAGCAGAAGGCACUGGGUACU	–	–	24.2	28.7
CUCUCUGAUCGAGGAUAUCGAGCUUCCGCCCUUCGAGAAGGCGACAUGAGGAUCACCCAUGUAAGGAGGACACUCACUCACACG	26.4	22.5	–	–
CUUUUGUGAGGAUAUUAGUAGUAAAUAAAUAAAAUUACUACUGAGAAGGCACAUGAGGAUCACCCAUGUUCCUU	12.6	38	–	–
UGUGUGUUUGUGAGGAUAUGCGCGCGGAAAUGUGUGUAGAAGGCACAUGAGGAUCACCCAUGUAAGGGCGCGCG	596	439	–	–
GUGCAAACAUGAGGAUAUGUAUUAAAUAAUAAUACAGAAGGCAUGUCAAAUGACAUGAGGAUCACCCAUGUUGGCAAAAUGCGC	–	–	144	29.7
ACAUGAUCAGGAUAUACAUGAGGAUCACCCAUGUUUAUCAAAAAAGGGCUUUCUACAUGUAGAAGGGAUCUUGU	21.8	39.9	–	–
UUAACUCAUGUAGGAUAUGCAUGGCGAAGCUACGCAGAAGGACAUGAGGAUCACCCAUGUUCUAGCGUCUGGAUACAGAUGCAA	56.1	227	–	–
UGGUACUAGGGAGGAUAUGGGAAGAUACAUGAGGAUCACCCAUGUUUAAGAAUGCCGAGCGGCAACUAGAAGGCCCUAGUACCU	–	–	479	20.8
CCUCUACAUGAGGAUCACCCAUGUGAGGAUAUCUCGGAGCAGCCACUUAAGGCGCUCCAGAGAAGGCACGUGUA	19.6	28.8	–	–
AAAUUUAACGAAGGAUAUGCUUACAUGAGGAUCACCCAUGUGUGCCUUGUGAUGCUGAUUAAGUUGCAGAAGGUCGUAUACAUA	124	414	–	–

Sequence	apparent Kd [1] [nM]	apparent Kd [2] [nM]	apparent Kd [3] [nM]	apparent Kd [4] [nM]
ACAUGAGGAUGAGGAUAUUCAUCCAUGAGGAUAGAAGAAGGCAUACAUGAGGAUCACCCAUGUAUACACAUGAGGAUCCCUUAU	44.5	121	–	–
ACGCUUUGGGAGAAGGUACGUUAAUUUUUUUCCACAUGAGGAUCACCCAUGUAAGGAUAUCCCGUCGUUAAAUAGGCUACAGCA	9.59	9.37	–	–
UCGCUUGAAGGAUAUACGAUUCGUUGUGUUCGUGUCACCUGACAUGAGGAUCACCCAUGUAGAAGGUCACGCAG	18.6	24.6	–	–
UUUGAAUAGGUAGGAUAUACUUUCAAUUUUCUUUUCCUUACAUGAGGAUCACCCAUGUUUACAUUGUAGAAGGACCUCAUUGAU	215	173	–	–
AUGUGGUUCCCGGCCAUCGUGUACGAGGAUAUCCUCGAACAUGAGGAUCACCCAUGUAACGUUGUGGAGAAGGCGUACGCUUGG	–	–	130	7.73
UUGGACGUCGUAGGAUAUGUAGGAUAUUCCAACAUGAGGAUCACCCAUGUUGACAUGGAAGAAGGACAGAAGGACGAUGUCCAU	–	–	4.28	3.63
UUUUUACUUGUAGGAUAUGGAGACAUGAGGAUCACCCAUGUAUGAUAAGCUAAAUUAUGCUGUGGCCAGAAGGAUAUUAUUCUU	–	–	48.2	53.7
GCGUUCAUGUAGAAGGUACCUACAACAUAUUAUAAACGCUAGACACAUGAGGAUCACCCAUGUUGUAAGGAUAUACAUGAACGC	–	–	49	22
UUCAUCAAUGAAGGAUAUCUAUGUCCAACAUGAGGAUCACCCAUGUUGAGGAUCACCUAUGUAAAGGAGAAGGUUAAUAUAACU	–	–	6.96	6.42
AAUACAUGAGGAUCACCCAUGUAAAGAUCUGUUAAUAGAUGUGAGGAUAUACUAAAUUUUAGGUAGUAGAAGGCACUGGGUACA	–	–	22.1	26
AAGAAACAUGAGGAUCACCCAUGUCAGGAUAUGCAGGACUGACGAAAGUCAGUCCAAAGCAGAAGGGACUAGAA	60.7	81.8	–	–
AUGCGUGGCUAGGAUAUUGAGGAAAUUAGUCAGCGAGAAGGAGCCACAUGAGGAUCACCCAUGUGGUGAAGCUC	15.5	60.3	–	–
CGUGCGUAUGUGAGGAUAUGCUGGUCCUUGGAUCAGCAGAAGGCACAUGAGGAUCACCCAUGUGGUGUCGUACC	262	44.1	–	–
AACGCGUCAGGAUAUAGCGUAACUUAGGUAGUACGACCAUACUAGAAGGGACAUGAGGAUCACCCAUGUGGGUA	232	112	–	–
UUGAGGUCAGGAUAUGCAUGGCGGGACUUGCGUCGUGGCGUGCAGAAGGGACAUGAGGAUCACCCAUGUGGAGU	145	236	–	–
AUAAUGAGAGGAUAUACAUGAGGAUCACCCAUGUUAUUAACACGGCGAGCUCCAAUACGUAGAAGGCUCAUUUA	123	26.5	–	–
AAAAGACAUGAGGAUCACCCAUGUAAAGACGUAGGAGGAUAUGUCUUGAAAAAAGACUUGACAGAAGGCCUGUGUC	–	–	26.4	19
GGGAAGUAAGGAUAUGCUGCUCGUCACUUGCGUGAUGAGUAGCAGAAGGUACAUGAGGAUCACCCAUGUAAAGA	29.7	26.9	–	–
GGUGCGUAUGUGAGGAUAUGCUGGUCCUUGGCUCGGCAGAAGGCACAUGAGGAUCACCCAUGUGGUGUCGUGCC	16.9	37.7	–	–
UUGUUGUAUGUAGGAUAUGCAUAUUAUUAUUAUGCAGAAGGACAUGAGGAUCACCCAUGUAUAUUAUUAUUAUAUAUUAUAUAU	30	49.3	–	–
UUUUCAUCAUCAGGAUAUUAACGUGGGCUACUUUAAGAAGGGAUAGUGGGAGAGGAUGUGAAACAUGAGGAUCACCCAUGUUGU	–	–	14.2	10
